# TRPC6 act = mouse TRPC6 channel activators, primary screen, cell-based, HEK293, membrane potential dye | Short transient receptor potential channel 6 (Mus musculus), Q61143 | HEK293-TRPC6 membrane potential dye fluorescence; active compounds read high | B-score at 10 µM | actives 0.13% (n = 310,000) | AID 2550, 2010;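 active = B-score of the integrated fluorescence ratio above library mean plus 3 SD, and starting fluorescence ratio within library mean plus 5 SD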;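 note: higher score means more depolarization so channel activation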
# TRPC4 block = inhibitors of mouse TRPC4 channel, primary screen, Fluo4 calcium, HEK293 TRPC4beta/mu-opioid cells. DAMGO-evoked Fluo4 calcium flux; active compounds read low. B-score at 10 µM. actives 0.39% (n = 300,000);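 active = B-score over 3 SD under the library average, no early fluorescence shift, positive overall ratio signal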
#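 Assay system: HEK293 cells with stable TRPC4beta plus mu-opioid receptor expression. Dosing: single dose. Measured by: Fluo4 Ca2+ flux fluorescence. Also added: DAMGO in two steps, submaximal then maximal. Read-out: B score from integrated Fluo4 fluorescence ratio.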
# TRPC4 agonist = activators of mouse TRPC4 channel, primary screen, Fluo4 calcium, HEK293 TRPC4beta/mu-opioid cells. Fluo4 calcium fluorescence; active compounds read high. Short transient receptor potential channel 4 (Mus musculus), Q9QUQ5. actives 0.49% (n = 310,000). B-score at 10 µM;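 active = B-score above 5 SD of library B-scores, and initial fluorescence ratio not above library mean plus 5 SD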;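 note: positive B-score marks a calcium rise read as TRPC4 activation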
#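 Material: HEK293 stable line with TRPC4beta plus mu-opioid receptor; technique: Fluo4 calcium-sensitive dye fluorescence, kinetic, 1 Hz baseline; timing: Fluo4 dye loading 45 min at room temperature, 110 s recording; controls: assay buffer as low control, maximal DAMGO as high control; read-out: integrated baseline-normalised fluorescence ratio, converted to per-well B score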
# TRPC4 PAM = positive allosteric modulators of TRPC4, primary screen, cell-based, mouse TRPC4beta, HEK293 mu-opioid, Fluo-4 calcium; Short transient receptor potential channel 4 (Mus musculus), Q9QUQ5; DAMGO EC20, Fluo-4 Ca2+ flux; active compounds read high; B-score at 10 µM; actives 0.42% (n = 310,000); AID 2227, 2009;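 active = B-score of calcium response area above 5 SD of library B-scores, with initial fluorescence ratio within 5 SD of library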;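 note: B-score of integrated fluorescence ratio over time as area under calcium response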
# TRPC6 inh = mouse TRPC6 channel inhibitors, primary screen, cell-based, HEK293, membrane potential dye; Short transient receptor potential channel 6 (Mus musculus), Q61143; ACh-evoked depolarization; active compounds read low; B-score at 10 µM; actives 1.1% (n = 310,000);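 active = B-score under library mean minus 3 SD, initial fluorescence not abnormally high, positive integrated signal ratio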;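 note: B-score derived from integrated fluorescence ratio over the kinetic read; more negative B-score means stronger inhibition of depolarization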
# TRPC4 spec 2 = mouse TRPC4 off-target activity of TRPC6 inhibitors, second screen; shares compounds with TRPC6 inh; HEK293 TRPC4/MOR, membrane potential dye fluorescence; channel activated by saturating DAMGO dose; inhibition, % at 10 µM; actives 42% (n = 920); AID 2776;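 active = compounds whose fluorescence signal differed from control wells by over 3 SD, either direction, in both duplicate plates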
# TRPC4 spec = mouse TRPC4 modulation by TRPC6 hits, confirmation, selectivity assay for TRPC6 inhibitor project, cell-based, HEK293 TRPC4/mu-opioid, membrane potential dye; activity change, negative = inhibition, % at 10 µM; shares compounds with TRPC6 inh; actives 61% (n = 920); membrane potential fluorescence;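 active = rise or fall in signal beyond 3 SD of buffer-only wells in both replicate plates, either sign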;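 note: integrated kinetic ratio of fluorescence range over baseline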
# HEK293 MPD ctr 2-1 = nonspecific membrane potential effects, parental HEK293, confirmation, counter-screen for TRPC6 inhibitor project, cell-based, second counter screen; AID 2779, 2010; parental HEK293 membrane potential dye fluorescence; maximal acetylcholine challenge after compound addition; signal change vs control, % at 10 µM; shares compounds with TRPC6 inh; actives 31% (n = 920);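 active = membrane potential signal moving either way by over 3 SD of the maximum-effect control, in both duplicate plates, meaning non-specific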
# HEK293 MPD ctr-1 = membrane potential modulation in parental HEK293, confirmation, counter-screen for TRPC6 inhibitor project, cell-based; shares compounds with TRPC6 inh; parental HEK293 membrane potential dye fluorescence; membrane potential signal change, % at 10 µM; actives 60% (n = 920); AID 2780, 2010;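 active = membrane potential signal shifting up or down by more than 3 SD of buffer-only wells, on both duplicate plates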
# HEK293 MPD ctr-2 = parental HEK293 membrane potential modulation, confirmation, counter-screen for TRPC6 modulator project, cell-based; actives 51% (n = 2,400); shares compounds with TRPC6 inh; AID 488924, 2010; membrane potential signal change, % at 10 µM; membrane potential dye fluorescence;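 active = membrane potential signal moves up or down beyond 5 SD from buffer-only wells, on both duplicate plates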
# HEK293 MPD ctr 2-2 = second counter-screen for TRPC6 modulators: effect in parental HEK293 cells | actives 14% (n = 2,400) | inhibition, % at 10 µM | membrane potential dye fluorescence; after compound, maximal acetylcholine stimulation | shares compounds with TRPC6 inh;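 active = membrane potential signal drops by more than 5 SD from the mean control signal, in both duplicate plates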;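 note: plate controls were acetylcholine ECmax control wells for no effect and buffer only wells for full effect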
# TRPC4/MOR mod = TRPC4 modulation by TRPC6 hit compounds, confirmation, selectivity assay for TRPC6 modulator project, cell-based, HEK293 TRPC4/mu-opioid, membrane potential dye, mouse. actives 69% (n = 2,400). membrane potential fluorescence. percent change from control (negative = decrease, positive = increase), % at 10 µM. shares compounds with TRPC6 inh. AID 488927, 2010;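 active = membrane potential signal moved up or down beyond 5 SD of buffer control wells, in both duplicate plates, actives on both sides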;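 note: plate controls were assay buffer wells for no effect and DAMGO maximal-effect wells for full effect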
# TRPC4 ctr inh 2 = second check of whether TRPC6 modulators also affect mouse TRPC4. shares compounds with TRPC6 inh. HEK293 TRPC4/mu-opioid, membrane potential dye fluorescence; stimulated with maximal-effect DAMGO. inhibition, % at 10 µM. actives 55% (n = 2,400). AID 488928;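 active = drop in membrane potential signal beyond 5 SD of the control wells in both duplicate plates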;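 note: TRPC4 counter screen for TRPC6 hits run under conditions tuned for TRPC6 not TRPC4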
# TRPC6 inh conf = mouse TRPC6 channel inhibitors, confirmation, HEK293 cells, membrane potential dye, duplicate. shares compounds with TRPC6 inh. ACh-evoked depolarization. inhibition, % at 10 µM. actives 43% (n = 3,300);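 active = fluorescence ratio falls more than 5 SD below the full-stimulation control mean, in both duplicate runs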;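 note: integrated fluorescence ratio of peak minus minimum over baseline after agonist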
# TRPC6 act confirm = mouse TRPC6 channel activators, confirmation, HEK293 cells, membrane potential dye, duplicate. shares compounds with TRPC6 inh. HEK293-TRPC6 membrane potential dye fluorescence, FDSS. activation, % at 10 µM. actives 11% (n = 2,800);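 active = ratio signal rise beyond 5 SD above unstimulated control wells' mean, seen in both duplicate runs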;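 note: plate controls were buffer EC0 wells for no effect and acetylcholine ECmax response for full effect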
# The depositor's hits bear a star; i = inactive; · = no result given; + = active, no number. The list is not random: actives were taken first. Their share in the collection is about 2.3%.
SMILES,TRPC6 act,TRPC4 block,TRPC4 agonist,TRPC4 PAM,TRPC6 inh,HEK293 MPD ctr-2,HEK293 MPD ctr 2-2,TRPC4/MOR mod,TRPC4 ctr inh 2,TRPC6 inh conf,others
CS(=O)(=O)c1ccc(Cl)c(NC(=O)COC(=O)c2cccc(S(=O)(=O)N3CCCCC3)c2)c1,i,i,i,i,-5.69*,i,i,i,i,i,TRPC6 act confirm=i
CS(=O)(=O)c1ccccc1-c1nnc(NC(=O)c2ccc(S(=O)(=O)N3CCCC3)cc2)o1,i,i,i,i,i,·,·,·,·,·,
NC(=O)/C(=N\OC(=O)c1ccco1)c1nc(-c2ccc(Br)cc2)cs1,i,i,i,i,i,·,·,·,·,·,
CCC1Cc2c(nc(N)c3c(N)nc(N4CCCCC4)c(C#N)c23)O1 (stereo unspecified),i,i,i,i,i,·,·,·,·,·,
CC(C)OCCCn1c(-c2ccc(Br)cc2)c[nH]c1=S,i,i,i,i,i,·,·,·,·,·,
c1ccc2[nH]c(NCCCN3CCOCC3)nc2c1,i,i,i,i,i,·,·,·,·,·,
O/C(=C\c1ccc2ccccc2n1)c1ccncc1,46*,i,66*,i,i,+,+,186.0%*,47.5%*,·,TRPC6 act confirm=313.5%*
COc1ccccc1NC(=O)COc1ccc(Br)cc1CNC1CCCC1,i,i,i,i,-7.56*,·,·,·,·,i,TRPC4 spec 2=54.0%*;TRPC4 spec=13.5%*;HEK293 MPD ctr 2-1=237.5%*;HEK293 MPD ctr-1=9.8%*;TRPC6 act confirm=i
Cc1cc(C)c2nc3nc(C)c(C)cc3c(N)c2c1,i,i,i,i,-5.8*,i,i,-25.0%*,34.5%*,59.0%*,TRPC6 act confirm=i

# Screens: PubChem BioAssay, Johns Hopkins Ion Channel Center
